Rpn11 block: Rpn11 (PSMD14) deubiquitinase inhibitors, primary screen, biochemical, fluorescence polarization, uHTS | AID 588493, 2011 | 26S proteasome non-ATPase regulatory subunit 14 (Homo sapiens), O00487 | inhibition, % at 20 µM | actives 0.59% (n = 360,000) | human 26S proteasome, Ub4-pepOG fluorescence polarization; 20S core pre-blocked with epoxomicin;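 active means inhibition at 20 µM, scaled to each plate's controls, above about 33%, limit read from the data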
CSN inh: inhibitors of CSN-mediated cullin deneddylation, primary screen, biochemical, fluorescence polarization, uHTS. COP9 signalosome complex subunit 5 (Homo sapiens), Q92905. Purified CSN, SCF-Nedd8-OG deneddylation. inhibition, % at 12.5 µM. actives 0.38% (n = 360,000);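 active means pattern-corrected inhibition above about 35%, with an unprinted fluorescence ratio check between 0.5 and 1.5, limit read from the data, passing the limit was not always enough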;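 further: 0% = enzyme with substrate and 100% = substrate without enzyme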
Target sequence (Q92905 whole entry, looked up, one chain of several): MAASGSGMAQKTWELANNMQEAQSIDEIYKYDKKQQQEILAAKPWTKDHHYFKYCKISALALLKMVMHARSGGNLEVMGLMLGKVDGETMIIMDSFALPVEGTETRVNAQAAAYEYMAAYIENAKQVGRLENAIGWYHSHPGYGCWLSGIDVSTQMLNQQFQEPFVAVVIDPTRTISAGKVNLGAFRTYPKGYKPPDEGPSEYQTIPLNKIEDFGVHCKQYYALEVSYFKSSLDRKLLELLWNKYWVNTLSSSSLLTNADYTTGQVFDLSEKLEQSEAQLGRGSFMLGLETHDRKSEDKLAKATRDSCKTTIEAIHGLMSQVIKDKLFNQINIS
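Assay system: HEK293T-derived human Csn5 enzyme; quantity: 0.24 nM enzyme; medium: Tris/NaCl/DTT buffer, pH 7.5; also added: substrate SCFSkp2-Nedd8OG, 10 nM; doses: 12.5 µM compound; schedule: 90 min reaction at room temperature; signal: FP; read-out: % inhibition of substrate cleavage by Csn5; benchmarks: substrate-only high control, full reaction low control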
DNMT1 block: human DNMT1 methyltransferase inhibitors, primary screen, biochemical, molecular beacon, fluorescence, HinP1I cleavage, uHTS; DNA (cytosine-5)-methyltransferase 1 (Homo sapiens), P26358; inhibition (reported as % activation of signal), % at 10 µM; actives 0.83% (n = 360,000); AID 588458, 2011; in the data active means inhibition above about 50%
SUMO1 PPI mod: modulators of SUMO1 protein-protein interactions, primary screen, biochemical, uHTS | SUMO1 binding to a labelled peptide, TR-FRET, 1 h | inhibition, % at 20 µM | actives 0.33% (n = 360,000) | AID 602429, 2012; in the data active means inhibition above about 37%
Target sequence (P63165 whole entry, looked up): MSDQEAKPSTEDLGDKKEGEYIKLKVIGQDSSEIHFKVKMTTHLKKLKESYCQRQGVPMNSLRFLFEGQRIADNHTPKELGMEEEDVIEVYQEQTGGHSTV
MT1-MMP act inh: blockers of MT1-MMP proenzyme processing, primary screen, HT1080 RFP-PRO-GFP cells, GFP/RFP fluorescence. GFP/RFP ratio change, % at 20 µM. AID 651647, 2012. actives 0.061% (n = 360,000). GFP/RFP ratio fluorescence, overnight; percent of plate control window, DMSO zero. Matrix metalloproteinase-14 (Homo sapiens), P50281;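 active means GFP/RFP ratio change of at least 30% with cell ATP level not reduced by more than half and red fluorescence within 50% of control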
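Assay system – RFP-PRO-GFP reporter HT1080 cells · Compound dosing – single dose of 20 µM compound, 1% DMSO final · Incubation – overnight compound exposure at 37 °C · Measure – GFP/RFP fluorescence ratio · Benchmarks – DMSO wells and RFP-L50D-GFP cells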
SKN-1 inh: suppressors of acrylamide-induced Pgst-4::GFP reporter in worms, primary screen, SKN-1 inhibitor project, whole organism, uHTS, GFP/RFP fluorescence ratio, strain VP596; C. elegans VP596 Pgst-4::GFP/RFP ratio, 24 h; inhibition, % at 21.8 µM; actives 0.49% (n = 360,000);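 active means interference check ratio from 0.5 to 1.5 plus GFP to RFP signal ratio inhibition reaching or exceeding a fixed threshold, cut at about 30% in these data, passing the limit was not always enough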
The depositor's hits bear a star; . = not tested or not shown. Sampled rows, rich in hits. Any-hit rate of the full collection: about 2.3%.

SMILES	Rpn11 block	CSN inh	DNMT1 block	SUMO1 PPI mod	MT1-MMP act inh	SKN-1 inh
O=C(N/N=C/c1c(O)n(Cc2ccccc2)c(=O)[nH]c1=O)c1ccccc1O	14	0	1	3	10	37*
CC1=C(C)CN2CC(C#N)=C(N)C2C1 (stereo unspecified)	-13	-7	-10	7	-1	12
CCn1c(O)c(C=Nc2ccc(N3CCOCC3)cc2)c(=O)n(CC)c1=S	-154	-69	-14	-18	-30	86
COC(=O)[C@@]1(Sc2ccc(C)cc2)CC(=O)N(P(=O)(OC)OC)[C@@H]1c1ccccc1	.	-2	.	0	6	-2
c1ccc(CN2COC3CCCCCC32)cc1 (stereo unspecified)	1	1	0	3	3	13
O=C1NC(=S)N(c2ccc(F)cc2)C(=O)/C1=C/c1ccccc1O	-4	-1	2	5	-11	0
O=C1CC(=O)N(Cc2ccccc2)C(=O)N1Cc1ccccc1	.	36*	8	1	-21	20
O=C(NCP(=O)(Oc1ccccc1)Oc1ccccc1)OCc1ccccc1	-6	1	2	0	1	3
Cn1cc(C=C(C#N)C#N)c2ccccc21	.	36*	3	-10	-7	0
Cc1cc(C)c(S(=O)(=O)N2Cc3ccccc3-n3nncc3C2)c(C)c1	3	-2	40	4	-4	-1
CCn1c(O)c(C(=O)CC2NCCc3ccccc32)c(=O)n(CC)c1=S (stereo unspecified)	110*	19	-4	2	-17	51*
Cc1ccc(N2C(=O)NC(=O)C3(Cc4ccccc4N4CCCC43)C2=O)cc1 (stereo unspecified)	9	-5	-16	12	-10	59*
Cc1sc2ccccc2c1CC1=NCCN1	0	-2	4	-25	5	-4
NC(=O)C1CCN(/C=C2\C(=O)NC(=O)N(Cc3ccco3)C2=O)CC1	-2	21	52*	14	-8	-7
CCCCCCn1c(O)c(C=NCCCn2ccnc2)c(=O)[nH]c1=O	.	53*	2	1	-39	4
COc1ccc(N2C(=O)NC(=O)/C(=C/c3ccc([N+](=O)[O-])s3)C2=O)cc1	15	7	29	38*	-16	31
O=C1NC(=O)N(c2ccccc2)C(=O)/C1=C/c1ccoc1	25	44*	17	4	-48	16
COc1cc(CN2C(=O)NC(=O)C3(Cc4cc(C)ccc4N(C)C3)C2=O)cc(OC)c1 (stereo unspecified)	1	3	-6	5	-3	14
Nc1ccc(CC2=NCCN2)cc1	-1	1	57*	-8	2	11
COC(=O)C1=Nc2ccccc2/C1=C\c1c(O)n(-c2ccc(Br)cc2)c(=O)[nH]c1=O	15	5	5	-2	-7	11
CCCc1nc2ccccc2c(=O)n1-c1ccc(OC)cc1	2	-1	5	3	-3	37*
CCc1ccc(N2C(=O)NC(=O)/C(=C/c3cccn3CCOc3ccc(C)cc3)C2=O)cc1	.	21	18	13	-5	24
CN1CCc2nc(SCc3ccccc3Br)c(C#N)cc2C1	11	7	39	-15	-7	-4
O=C(O)c1cc[c]([Hg][Cl])cc1	8	2	29	0	-2	45*
Fc1cccc(-c2ccc3c(c2)CNCc2cnnn2-3)c1	7	-1	1	3	2	12
SMILES	Rpn11 block	CSN inh	DNMT1 block	SUMO1 PPI mod	MT1-MMP act inh	SKN-1 inh
O=S(=O)(c1ccc(Cl)cc1)N1Cc2cc(Br)ccc2-n2nncc2C1	5	4	3	4	1	11
CC1=NCCc2c1[nH]c1cc(O)ccc21	-194	-74	163*	-41	-50	-15
C[C@](N)(CCP(=O)(O)O)C(=O)O	-2	-1	-2	2	1	49*
O=C(NCC1=C(c2cccc3ccccc23)C[C@@H]2CC[C@H]1N2Cc1ccco1)c1cccs1	-22	5	-2	-3	-6	6
C/C=C1\NC(=O)[C@H](C)NC(=O)[C@@H](NC(=O)[C@H](Cc2ccc(O)cc2)NC(=O)[C@@H](NC(=O)/C(C)=C/C)C(C)C)[C@@H](C)OC(=O)[C@H](CCCc2ccc(O)cc2)NC(=O)[C@@H](CCC(=O)O)NC1=O	0	1	2	9	0	-11
NC(Cc1ccc(F)cc1)c1csc(Nc2ccccn2)n1 (stereo unspecified)	-1	-1	-2	-7	-2	1
O=C1NC(=O)N(Cc2ccco2)C(=O)/C1=C\c1cccn1CCOc1ccc(Cl)cc1	6	22	59*	21	-20	-27
COC(=O)C1=C(c2ccc(OCc3ccccc3)cc2)C[C@@H]2CC[C@H]1N2C(=O)NCCc1ccc(F)cc1	1	-5	-12	4	-10	4
C[C@H]1COc2cc(N3CCN(C)CC3)ccc2S(=O)(=O)N1	.	0	.	1	2	-14
CCN1C(=O)/C(=C/c2ccc(N(CC)CC)cc2OC)C(=O)NC1=S	25	15	-1	2	0	45*
O=c1[nH]c(=S)n(-c2ccccc2)c(O)c1/C=N/N1CCCCC1c1cccnc1 (stereo unspecified)	.	37*	0	-3	-6	41*
O=C1NC(=O)N(Cc2ccco2)C(=O)/C1=C/c1ccc(-c2cccc([N+](=O)[O-])c2)o1	7	34	98*	38*	2	-7
Cc1cc(/C=C2\C(=O)NC(=O)N(Cc3ccccc3)C2=O)c(C)n1C1CC1	-52	-3	-6	-5	-7	11

Assay outcomes from PubChem.
